Source: PMC12827892 (Acta Pharmaceutica Sinica. B, 2025)
pIC50: −log10 of the molar value. Like-named read-outs stand apart in the source and are kept apart here.

Columns and labels:
OC43 = type: cell-based, HCoV-OC43; details: Huh7 hepatocytes, 0.1 MOI
SARS-CoV-2 [1] = type: in vivo, K18-hACE2 transgenic mice; details: ip, BID; for Weight loss in infected mice: five days; for SARS-CoV-2 viral loads in the lungs: Day 6, RT-PCR and IHC
[2] = system: expression levels of ACE2; type: cell-based; details: mouse airway organoids
USP7 = USP7 (Homo sapiens, UniProt Q93009); experiment: DUB enzymatic assay; type: biochemical; details: 10 μmol/L
Nsp3179-1329 proteins = Nsp3179-1329 proteins (Severe acute respiratory syndrome coronavirus 2, UniProt P0DTD1); set-up: species or system SARS-CoV-2; details: incubation with compound, SEC
OTUB1 = OTUB1 (Homo sapiens, UniProt Q96FW1); experiment: DUB enzymatic assay; type: biochemical; details: 10 μmol/L
UCHL1 = target: T1, UCHL1 (Homo sapiens, UniProt P09936); experiment: DUB enzymatic assay; type: biochemical; details: 10 μmol/L
T1 sequence (P09936 1-223): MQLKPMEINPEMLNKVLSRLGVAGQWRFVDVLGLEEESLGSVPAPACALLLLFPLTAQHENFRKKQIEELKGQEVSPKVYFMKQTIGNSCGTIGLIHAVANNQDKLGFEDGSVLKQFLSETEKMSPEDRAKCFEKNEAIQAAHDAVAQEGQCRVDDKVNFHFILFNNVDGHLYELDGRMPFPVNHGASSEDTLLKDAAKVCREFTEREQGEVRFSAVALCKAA

[3] = system: phosphorylation levels of RIPK1 Ser166; type: cell-based; details: mouse airway organoids
USP14 = USP14 (Homo sapiens, UniProt P54578); experiment: DUB enzymatic assay; type: biochemical; details: 10 μmol/L
USP8 = target: T2, USP8 (Homo sapiens, UniProt P40818); experiment: DUB enzymatic assay; type: biochemical; details: 10 μmol/L
T2 sequence (P40818 1-1118): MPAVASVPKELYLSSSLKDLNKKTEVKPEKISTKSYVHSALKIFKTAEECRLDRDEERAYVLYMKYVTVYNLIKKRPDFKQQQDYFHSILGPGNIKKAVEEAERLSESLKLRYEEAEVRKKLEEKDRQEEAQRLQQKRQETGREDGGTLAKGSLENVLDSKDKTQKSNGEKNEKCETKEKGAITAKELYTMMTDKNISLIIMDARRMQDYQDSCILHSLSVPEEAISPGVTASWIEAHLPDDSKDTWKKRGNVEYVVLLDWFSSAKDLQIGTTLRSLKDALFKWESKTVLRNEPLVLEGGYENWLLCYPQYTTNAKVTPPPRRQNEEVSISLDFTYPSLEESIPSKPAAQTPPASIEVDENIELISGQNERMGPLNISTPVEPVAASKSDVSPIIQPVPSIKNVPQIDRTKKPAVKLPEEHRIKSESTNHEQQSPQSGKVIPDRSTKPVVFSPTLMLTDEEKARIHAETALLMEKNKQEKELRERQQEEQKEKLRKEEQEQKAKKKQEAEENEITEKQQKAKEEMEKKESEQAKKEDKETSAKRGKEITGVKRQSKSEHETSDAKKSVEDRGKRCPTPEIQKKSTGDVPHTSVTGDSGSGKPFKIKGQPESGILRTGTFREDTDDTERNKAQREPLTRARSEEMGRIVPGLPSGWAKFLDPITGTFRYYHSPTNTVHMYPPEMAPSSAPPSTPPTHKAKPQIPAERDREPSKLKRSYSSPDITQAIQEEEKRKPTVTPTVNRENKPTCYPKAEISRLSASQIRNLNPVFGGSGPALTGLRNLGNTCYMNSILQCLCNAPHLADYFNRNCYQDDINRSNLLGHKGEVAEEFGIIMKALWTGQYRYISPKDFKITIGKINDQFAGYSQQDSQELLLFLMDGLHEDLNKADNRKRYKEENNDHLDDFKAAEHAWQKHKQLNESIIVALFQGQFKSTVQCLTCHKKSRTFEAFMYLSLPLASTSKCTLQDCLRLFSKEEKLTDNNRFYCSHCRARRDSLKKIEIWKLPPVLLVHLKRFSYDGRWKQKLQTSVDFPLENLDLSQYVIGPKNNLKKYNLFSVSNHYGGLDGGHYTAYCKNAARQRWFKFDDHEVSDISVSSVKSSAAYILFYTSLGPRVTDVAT

SARS-CoV-2 Nsp3^179−1329 = SARS-CoV-2 Nsp3^179−1329 (Severe acute respiratory syndrome coronavirus 2, UniProt P0DTD1); experiment: Nsp3 DUB activity, Rho-110 cleavage assay; type: biochemical
[4] = Stability in mouse liver microsomes; type: in vitro ADME; details: compared to 2
OTULIN = OTULIN (Homo sapiens, UniProt Q96BN8); experiment: DUB enzymatic assay; type: biochemical; details: 10 μmol/L
229E = type: cell-based, HCoV-229E
SARS-CoV-2 [5] = experiment: SARS-CoV-2 replication in hACE2-HeLa cells; type: cell-based; details: 10 μmol/L
SARS-CoV-2 [6] = type: cell-based; details: 4 μmol/L
cytokine secretion = type: cell-based, mouse; details: single agent
[7] = system: panel of over 300 wild-type human kinases; experiment: KINOMEscan kinase selectivity profile; type: binding; details: 1 μmol/L
[8] = Pharmacokinetic studies in mice; type: in vivo, male ICR mice
Procedure, shortened: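 Test compound was formulated in 10% (v/v) dimethylacetamide and 10% (w/v) Solutol HS 15 in normal saline. It was given to male ICR mice by tail-vein iv (1 mpk) or ip (10 mpk). Plasma from centrifuged whole blood was diluted in acetonitrile with internal standard. Brain was taken into PBS/acetonitrile (1:8) with internal standard and homogenised (30 Hz, 10 min). Samples were centrifuged (4 °C, 14,000 rpm, 10 min) and analysed by LC-MS/MS.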

Sequence of OTULIN (Q96BN8 whole entry, species assumed): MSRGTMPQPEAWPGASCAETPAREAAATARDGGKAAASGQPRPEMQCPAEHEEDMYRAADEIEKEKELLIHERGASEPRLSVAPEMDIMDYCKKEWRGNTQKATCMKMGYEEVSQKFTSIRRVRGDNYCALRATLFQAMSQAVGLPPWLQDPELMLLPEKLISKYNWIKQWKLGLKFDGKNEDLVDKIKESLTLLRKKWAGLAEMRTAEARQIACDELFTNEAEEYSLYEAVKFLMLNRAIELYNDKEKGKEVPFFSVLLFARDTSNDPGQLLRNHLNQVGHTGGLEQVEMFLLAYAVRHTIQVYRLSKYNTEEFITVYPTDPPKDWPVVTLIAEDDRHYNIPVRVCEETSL
Sequence of USP14 (P54578 whole entry, species assumed): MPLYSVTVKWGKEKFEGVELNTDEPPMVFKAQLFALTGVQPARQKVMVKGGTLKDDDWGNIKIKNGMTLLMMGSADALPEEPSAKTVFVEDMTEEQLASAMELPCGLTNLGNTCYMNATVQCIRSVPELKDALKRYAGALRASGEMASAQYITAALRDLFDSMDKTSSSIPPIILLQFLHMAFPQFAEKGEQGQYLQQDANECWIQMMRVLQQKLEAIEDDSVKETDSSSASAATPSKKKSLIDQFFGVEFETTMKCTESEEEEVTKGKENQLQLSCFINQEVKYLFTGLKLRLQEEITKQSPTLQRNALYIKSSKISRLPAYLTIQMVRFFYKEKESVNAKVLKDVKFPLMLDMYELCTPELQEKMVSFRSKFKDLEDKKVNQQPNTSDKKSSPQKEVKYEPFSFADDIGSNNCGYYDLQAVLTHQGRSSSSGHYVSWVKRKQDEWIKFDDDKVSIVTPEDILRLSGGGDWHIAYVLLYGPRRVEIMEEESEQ
Sequence of OTUB1 (Q96FW1 whole entry, species assumed): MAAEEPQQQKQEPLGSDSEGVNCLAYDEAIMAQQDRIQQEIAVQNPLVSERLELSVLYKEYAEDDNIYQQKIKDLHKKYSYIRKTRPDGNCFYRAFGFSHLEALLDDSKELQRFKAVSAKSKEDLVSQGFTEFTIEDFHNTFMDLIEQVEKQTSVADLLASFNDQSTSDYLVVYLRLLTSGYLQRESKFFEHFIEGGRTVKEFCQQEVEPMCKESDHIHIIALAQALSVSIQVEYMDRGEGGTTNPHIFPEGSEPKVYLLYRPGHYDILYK
Sequence of USP7 (Q93009 whole entry, species assumed): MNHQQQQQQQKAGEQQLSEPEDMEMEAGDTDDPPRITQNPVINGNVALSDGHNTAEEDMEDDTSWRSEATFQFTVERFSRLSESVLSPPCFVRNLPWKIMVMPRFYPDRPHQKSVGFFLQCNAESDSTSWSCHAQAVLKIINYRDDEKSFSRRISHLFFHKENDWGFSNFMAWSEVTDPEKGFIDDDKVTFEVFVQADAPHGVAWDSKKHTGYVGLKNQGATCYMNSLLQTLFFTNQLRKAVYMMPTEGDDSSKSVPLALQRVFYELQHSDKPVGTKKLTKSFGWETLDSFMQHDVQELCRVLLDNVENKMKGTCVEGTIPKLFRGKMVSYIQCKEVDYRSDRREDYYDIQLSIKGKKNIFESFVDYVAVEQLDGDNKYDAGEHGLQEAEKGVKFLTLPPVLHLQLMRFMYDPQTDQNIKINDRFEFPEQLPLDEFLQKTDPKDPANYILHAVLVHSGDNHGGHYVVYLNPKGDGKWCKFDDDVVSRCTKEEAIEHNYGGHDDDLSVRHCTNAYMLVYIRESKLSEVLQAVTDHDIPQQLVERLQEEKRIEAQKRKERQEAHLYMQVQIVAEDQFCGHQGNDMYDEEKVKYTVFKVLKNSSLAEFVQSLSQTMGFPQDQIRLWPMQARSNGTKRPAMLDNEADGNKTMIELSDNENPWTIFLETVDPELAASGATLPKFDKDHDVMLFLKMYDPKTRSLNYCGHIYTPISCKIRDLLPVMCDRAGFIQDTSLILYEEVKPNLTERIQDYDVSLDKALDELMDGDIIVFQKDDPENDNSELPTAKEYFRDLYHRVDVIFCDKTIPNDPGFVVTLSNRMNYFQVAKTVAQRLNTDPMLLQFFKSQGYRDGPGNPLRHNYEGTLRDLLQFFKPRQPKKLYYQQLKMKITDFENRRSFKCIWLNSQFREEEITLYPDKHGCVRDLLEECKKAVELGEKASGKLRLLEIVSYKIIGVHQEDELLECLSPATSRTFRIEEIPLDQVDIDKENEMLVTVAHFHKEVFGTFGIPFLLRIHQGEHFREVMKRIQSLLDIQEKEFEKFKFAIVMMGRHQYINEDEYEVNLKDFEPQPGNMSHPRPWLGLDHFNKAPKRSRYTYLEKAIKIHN

SMILES: C[C@H](c1cccc2ccccc12)N1CCC(C(=O)NCc2cccc(-c3cn(Cc4nnc5c(F)cccn45)nn3)c2)CC1 [SHY1643, (R)-N-(3-(1-((8-Fluoro-[1,2,4]triazolo[4,3-a]pyridin-3-yl)methyl)-1H-1,2,3-triazol-4-yl)benzyl)-1-(1-(naphthalen-1-yl)ethyl)piperidine-4-carboxamide]
- Antiviral activity against OC43 (OC43): robust antiviral activity
- Weight loss in infected mice (SARS-CoV-2 [1]; 10 mpk): significantly slowed the weight loss
- SARS-CoV-2 viral loads in the lungs (SARS-CoV-2 [1]; 10 mpk): effectively reduced viral loads in the lungs
- Expression levels of ACE2 [2]: did not affect
- Inhibitory effect on USP7 (USP7): no significant inhibitory effects
- Dimerization of Nsp3 protein (Nsp3179-1329 proteins): could induce dimerization of Nsp3 protein
- Inhibitory effect on OTUB1 (OTUB1): no significant inhibitory effects
- Inhibitory effect on UCHL1 (UCHL1): no significant inhibitory effects
- Phosphorylation levels of RIPK1 Ser166 following viral infection [3]: did not affect
- Inhibitory effect on USP14 (USP14): no significant inhibitory effects
- Inhibitory effect on USP8 (USP8): no significant inhibitory effects
- pIC50 (SARS-CoV-2 Nsp3^179−1329): 7.55
- Metabolic stability in mouse microsomes [4]: markedly improved metabolic stability compared to 2
- Inhibitory effect on OTULIN (OTULIN): no significant inhibitory effects
- Antiviral activity against 229E (229E): robust antiviral activity

SMILES: CN1C(=O)[C@@H](NC(=O)c2nnc(Cc3ccccc3)[nH]2)COc2cccnc21 [DNL758, reference compound]
- Effects against SARS-CoV-2 in ACE2-HeLa cells (SARS-CoV-2 [5]): neither QY1892 nor DNL758 exhibited detectable effects

SMILES: [2H]c1c([2H])c([C@]2([2H])CCCN2C(=O)C(C)(C)Oc2ccc3cn[nH]c3c2)c([2H])c([2H])c1C([2H])([2H])[2H] [QY1892, (S)-2-((1H-Indazol-6-yl)oxy)-2-methyl-1-(2-(4-(methyl-d3)phenyl-2,3,5,6-d4)pyrrolidin-1-yl-2-d)propan-1-one]
- Viral replication in mouse airway organoids (SARS-CoV-2 [6]): effectively suppressed the viral replication
- Effects against SARS-CoV-2 in ACE2-HeLa cells (SARS-CoV-2 [5]): neither QY1892 nor DNL758 exhibited detectable effects
- Weight loss in infected mice (SARS-CoV-2 [1]; 5 mpk): significantly slowed the weight loss
- SARS-CoV-2 viral loads in the lungs (SARS-CoV-2 [1]; 5 mpk): effectively reduced viral loads in the lungs
- Expression levels of ACE2 [2]: significantly reduced
- Cytokine secretion from the organoids upon viral infection (cytokine secretion): significantly more effective than SHY1643
- Phosphorylation levels of RIPK1 Ser166 following viral infection [3]: significantly reduced
- Kinase selectivity across the kinome [7]: no significant off-target activity observed across the kinome
- Brain distribution post-administration [8]: significant brain distribution
